Measured values: PMC7489285 (Molecular cancer therapeutics, 2012)

Experiments:
231-BR cells = experiment: MTT in vitro cytotoxicity assay; type: cell-based; conditions: Homo sapiens, 72 h, read-out: IC50 values and maximal toxicity
In short: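 231-BR cells seeded at 2,000/well 24 h before compound addition. Ethanol drug stocks were serially diluted into culture medium and added to triplicate wells, then cultured 72 h. Viable cells were read by MTT, normalized to drug-free viable cells at endpoint. At least 3 independent experiments.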

neuronal tubulin = experiment: fluorescence-enhanced tubulin polymerization assay; type: biochemical; conditions: ratio of tubulin polymerization ED50 values
[1] = tested on: intracerebrally implanted MDA-MB-435, Lu7187 and Lu7466 tumor cells; conditions: cited from earlier work; for growth of intracerebrally implanted tumor cells: MDA-MB-435, Lu7187 and Lu7466 cells
231-BR brain metastases = experiment: experimental brain metastasis model; type: in vivo, mouse
231-BR primary tumors = experiment: breast primary tumor model; type: in vivo, mouse
[2] = tested on: experimental brain metastases; conditions: 2 experimental brain metastasis models, radiolabeled drug; cited from earlier work
[3] = tested on: breast cancer brain metastases; conditions: phase II, cited from earlier work
[4] = tested on: breast cancer brain metastases; conditions: phase II, cited from earlier work; remark: listed apart in the source
[5] = mice, favorable half-life; cited from earlier work

CC(=O)O[C@@]12CO[C@@H]1C[C@H](O)[C@@]1(C)C(=O)[C@H](O)C3=C(C)[C@@H](OC(=O)[C@H](O)[C@@H](NC(=O)OC(C)(C)C)c4ccccc4)C[C@@](O)([C@@H](OC(=O)c4ccccc4)[C@H]21)C3(C)C [Docetaxel]
IC50 (231-BR cells): < 10 nM
ED50 compound/ ED50 paclitaxel (neuronal tubulin): 1.07

CC(=O)O[C@H]1C(=O)[C@@]2(C)[C@H]([C@H](OC(=O)c3ccccc3)[C@]3(O)C[C@H](OC(=O)[C@H](O)[C@@H](NC(=O)c4ccccc4)c4ccccc4)C(C)=C1C3(C)C)[C@]1(OC(C)=O)CO[C@@H]1C[C@@H]2O [Paclitaxel]
IC50 (231-BR cells): < 10 nM
growth of intracerebrally implanted tumor cells [1]: nonsignificant effects
prevention of brain metastatic colonization (231-BR brain metastases; 18 mg/kg ×3, early or late, all points not significant): ineffective
Ki67-positive 231-BR cells in brain metastases (proliferation), mean (231-BR brain metastases; day 28, 48 hours after final late 18 mg/kg treatment, vehicle 56.0% ± 2.22%): 54.4% ± 1.91%
amount of acetylated tubulin-α in primary tumors (231-BR primary tumors; 18 mg/kg i.v. every 4 days ×3, immunofluorescence): increase
estimated tumor growth rate (slope) of log10 tumor volume (231-BR primary tumors; 18 mg/kg i.v. every 4 days ×3 from day 37, days 41 to 48): −0.0450 ± 0.00743
experimental lesions with sufficient uptake to show a cytotoxic response [2]: 10%

C=CC[C@H]1C(=O)C(C)(C)[C@@H](O)CC(=O)O[C@H](c2ccc3sc(C)nc3c2)C[C@@H]2O[C@]2(C)CCC[C@H](C)[C@@H]1O [Sagopilone]
growth of intracerebrally implanted tumor cells [1]: reduced the growth
weight loss [1]: 6%
BBB penetration ([1]; mice, favorable AUC and half-life): crossed the BBB
patients achieving partial responses ([3]; progressive brain metastases after whole brain radiation therapy, two patients): 13.3%
median progression-free survival [3]: 1.4 months
overall survival [3]: 5.3 months

C/C(=C\c1csc(C)n1)[C@@H]1C[C@@H]2O[C@]2(C)CCC[C@H](C)[C@H](O)[C@@H](C)C(=O)C(C)(C)[C@@H](O)CC(=O)N1 [ixabepilone]
IC50 (231-BR cells): < 10 nM
toxicity of initial doses (231-BR brain metastases; mice, initial 2 doses of 5 mg/kg): significant toxicity

C/C(=C\c1csc(C)n1)[C@@H]1C[C@@H]2O[C@]2(C)CCC[C@H](C)[C@H](O)[C@@H](C)C(=O)C(C)(C)[C@@H](O)CC(=O)O1 [patupilone]
partial responses, patients ([4]; 6 of 31): 19%
stable disease, patients ([4]; 9 of 31): 29%
incidence of peripheral neuropathy [4]: 27%
brain distribution [5]: Significant brain distribution
